Results collected from several papers.
Target: Epithelial discoidin domain-containing receptor 1 (DDR1, Homo sapiens, UniProt Q08345)

Compound	test	conditions	measurement	result
CC/C(=N\NC(=O)NCc1cccc(O)c1)c1ccc(O)c(C)c1O	enzyme activity, inhibitor	0.1 µM	inhibition	-0.9%
Nc1c(C(=O)NCc2ccc(C(=O)NCCCC3CCCCC3)cc2)cnn1-c1ccccc1	binding, competition with immobilised ligand	1 µM	remaining binding	43%
Nc1ncnc2occ(-c3ccc(NC(=O)Nc4cc(C(F)(F)F)ccc4F)cc3)c12	cell-free assay	20 µM	remaining signal	0.25%
CN1CC(Oc2cnc(C#N)cc2-c2ccn3nc(NC(=O)C4CC4)cc3c2)C1	enzyme activity, inhibitor	1 µM	inhibition	29%
COCCOc1nc(-c2ccc(Cl)nc2)nc2c1CN(C(=O)c1ncn3ccccc13)CC2	cell-free assay, competition with immobilised ligand	0.1 µM	remaining binding	100%
O=C(Nc1cnn(-c2csc(C(=O)NC3COC3)c2)c1)Nc1ccccc1Cl	enzyme activity, inhibitor	5 µM	remaining activity	98.4%
Cc1ccc(NC(=O)c2ccc(C)c(C(F)(F)F)c2)cc1C#Cc1nn(C2CCC(O)CC2)c2ncnc(N)c12 (centres unmarked)	cell-free assay	10 µM	remaining signal	-2%
COc1cc(Cl)c(C(=O)N[C@@H](CN[C@H]2CC[C@@H](N)CC2)Cc2ccc(C#N)cc2)cc1-c1ccc(CN[C@H](C)c2ccc(C)cc2)o1	enzyme activity, inhibitor	1 µM	remaining activity	112%
CCOCCn1cc(C(=O)Nc2ccc(-n3nc(-c4cccnc4)cc3C(F)(F)F)cn2)ccc1=O	cell-free assay, competition with immobilised ligand	1 µM	remaining binding	69%
Cc1cnc(NC2CCOCC2)nc1-n1cnc(C(=O)NC(CN)c2cc(F)cc(Cl)c2)c1 (centres unmarked)	enzyme activity, inhibitor, radiometric	1 µM	remaining activity	104%
Cc1cc(NC(=O)c2cccc3cc(-c4cccc5[nH]nc(N)c45)ccc23)ccc1F	enzyme activity, inhibitor	0.1 µM	activity vs control	61%
C[C@H]1CCN(c2nccc(-c3cnn4ncccc34)n2)C1	binding	1 µM	remaining binding	100%
COc1cc2nccc(Oc3ccc(NC(=O)c4c5n(n(-c6ccc(F)cc6)c4=O)CCCC5)cc3)c2cc1OC	enzyme activity, inhibitor	0.1 µM	inhibition	42%
Cc1ccc(C(=O)NCc2ccsc2)cc1C#Cc1cn(C(C)C)c2ncnc(N)c12	enzyme activity, inhibitor	1 µM	activity vs control	0%
CNC(=O)c1cc2c(Oc3ccc(NC(=O)C4(C(=O)Nc5ccc(F)cc5)CC4)cc3)ccnc2cc1OC	enzyme activity, inhibitor, radiometric	1 µM	inhibition	88%
CC(C)(O)[C@H]1CC[C@H](Nc2ccc3ncc(-c4cccc(C(F)(F)F)c4)n3n2)CC1	enzyme activity, inhibitor	1 µM	remaining activity	6.32%
Cc1sc(C(=O)NC2COC2)cc1-n1cc(NC(=O)Nc2c(F)cccc2Cl)cn1	enzyme activity, inhibitor	10 µM	remaining activity	83.7%
